Data: article PMC7571300 (ACS Pharmacology & Translational Science, 2020)
Read-outs that look alike come from different tables or passages of the source.

Experiments:
[1] = target: T1, SARS-CoV-2 M^pro (Severe acute respiratory syndrome coronavirus 2, UniProt P0DTD1); test: Thermal shift binding assay; settings: for Tm change, SARS-CoV-2 M^pro: 4 mM DTT, 40 μM compound (shikonin 10 μM), 3 μM protease
[2] = target: T2, EV-A71 2A^pro (Enterovirus A71, UniProt B9VUU3); test: FRET-based enzymatic assay; assay type: biochemical
T2 sequence (B9VUU3 863-1012): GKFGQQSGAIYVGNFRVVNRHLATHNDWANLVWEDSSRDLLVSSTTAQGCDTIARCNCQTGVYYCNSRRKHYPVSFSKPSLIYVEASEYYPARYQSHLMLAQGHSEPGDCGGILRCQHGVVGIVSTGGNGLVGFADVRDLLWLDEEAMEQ

[3] = target: T3, EV-A71 3C^pro (Enterovirus A71, UniProt B9VUU3); test: FRET-based enzymatic assay; assay type: biochemical
[4] = target: T4, EV-D68 2A^pro (Enterovirus D68, UniProt A0A097BW19); test: Thermal shift binding assay; settings: 4 mM DTT; 40 μM compound (shikonin 10 μM); 3 μM protease
T4 sequence (A0A097BW19 863-1009): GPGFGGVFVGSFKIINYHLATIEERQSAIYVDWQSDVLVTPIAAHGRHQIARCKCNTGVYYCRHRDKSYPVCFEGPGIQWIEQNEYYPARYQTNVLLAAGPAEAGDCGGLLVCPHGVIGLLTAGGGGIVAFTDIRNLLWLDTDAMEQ
Outline: (§1)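 Codon-optimised 2Apro was expressed in E. coli from pET28b(+), from EV-A71/7D3 or EV-D68 US/KY/14–18953. Protease (3 μM) in 50 mM Tris pH 7.0, 150 mM NaCl, 10% glycerol, with or without 4 mM DTT, was preincubated with test compound or DMSO at 30 °C for 30 min. SYPRO orange (1×) was then added and fluorescence followed over 20–90 °C at 0.05 °C/s. Tm was taken as the transition mid log (Boltzmann model).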

[5] = target: T5, EV-D68 3C^pro (Enterovirus D68, UniProt A0A097BW19); test: biochemical
T5 sequence (A0A097BW19 1550-1732): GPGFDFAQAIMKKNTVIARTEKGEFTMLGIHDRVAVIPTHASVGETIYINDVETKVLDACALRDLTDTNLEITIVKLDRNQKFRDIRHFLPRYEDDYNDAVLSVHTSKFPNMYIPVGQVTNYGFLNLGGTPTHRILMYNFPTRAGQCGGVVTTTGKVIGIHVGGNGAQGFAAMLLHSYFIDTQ

[6] = target: T4, EV-D68 2A^pro; test: FRET-based enzymatic assay; assay type: biochemical
[7] = target: T1, SARS-CoV-2 M^pro; assay type: binding
[8] = target: T5, EV-D68 3C^pro; test: Thermal shift binding assay; settings: for Tm change, EV-D68 3C^pro: 4 mM DTT, 40 μM compound (shikonin 10 μM), 3 μM protease
Outline: (§2)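 3Cpro (EV-A71/7D3 or EV-D68 US/KY/14–18953; codon-optimised, pET28b(+), BL21(DE3), 0.5 mM IPTG at 18 °C for 24 h, Ni-NTA purified) was used at 3 μM. Buffer was 50 mM Tris pH 7.0, 150 mM NaCl, 1 mM EDTA, 10% glycerol, with or without 4 mM DTT. Protease was preincubated with test compound or DMSO (30 °C, 30 min), then SYPRO orange (1×) added and a 20–90 °C ramp (0.05 °C/s) run. Tm came from a Boltzmann fit.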

[9] = test system: SARS-CoV-2; settings: at 10 μM; cited from earlier work
[10] = target: T3, EV-A71 3C^pro; test: Thermal shift binding assay; settings: 4 mM DTT; 40 μM compound (shikonin 10 μM); 3 μM protease
Outline: as §2

[11] = target: SARS-CoV-2 PL^pro (Severe acute respiratory syndrome coronavirus 2, UniProt P0DTD1); test: Thermal shift binding assay; settings: 4 mM DTT; 40 μM compound (shikonin 10 μM); 3 μM protease
Outline: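 SARS-CoV-2 PLpro (ORF1ab 1564–1876, strain WIV04) was expressed from pET28b(+) in BL21(DE3) (0.5 mM IPTG, 18 °C, 24 h), Ni-NTA purified and eluted with 300 mM imidazole. Protein (3 μM) in 50 mM HEPES pH 7.5, 0.01% Triton X-100, with or without 4 mM DTT, sat with test compound or DMSO for 30 min at 30 °C. SYPRO orange (1×) was added and a 20–90 °C ramp at 0.05 °C/s applied. Tm was from a Boltzmann fit.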

[12] = in vitro; settings: human, CC50 (EV-A71 CPE assay conditions), RD cells, no virus, 37 °C, no MgCl2
[13] = target: T2, EV-A71 2A^pro; test: Thermal shift binding assay; settings: 4 mM DTT; 40 μM compound (shikonin 10 μM); 3 μM protease
Outline: as §1

[14] = EV-A71 2A^pro IC50, with 4 mM DTT
[15] = EV-A71 3C^pro IC50, with 4 mM DTT
[16] = EV-D68 3C^pro IC50, with 4 mM DTT
[17] = EV-D68 2A^pro IC50, with 4 mM DTT

SMILES: CCCCCCNC(=O)n1cc(F)c(=O)[nH]c1=O [carmofur]
- Tm change, SARS-CoV-2 M^pro [1]: no Tm change
- Tm increase, SARS-CoV-2 M^pro ([1]; absence of DTT, 40 μM compound): 4.76 °C
- IC50 ([2]; EV-A71 2A^pro IC50, no DTT): 12.9 ± 4.5 µM
- IC50 [2, 14]: > 60 µM
- IC50 ([3]; EV-A71 3C^pro IC50, no DTT): 0.4 ± 0.2 µM
- IC50 [3, 15]: > 60 µM
- Tm change, EV-D68 2A^pro [4]: no Tm change
- IC50 ([5]; EV-D68 3C^pro IC50, no DTT): 0.3 µM
- IC50 [5, 16]: > 60 µM
- IC50 ([6]; EV-D68 2A^pro IC50, no DTT): 6.4 ± 1.3 µM
- IC50 [6, 17]: > 60 µM
- Ligand binding to M^pro dimer ([7]; with 4 mM DTT, 10-40 μM drug): moderate binding
- Ligands bound per M^pro dimer ([7]; without DTT, 10-40 μM drug): up to three ligands per dimer
- Tm change, EV-D68 3C^pro [8]: no Tm change
- Tm increase, EV-D68 3C^pro ([8]; absence of DTT, 40 μM compound): 0.87 °C
- Reduction of viral replication, viral titer reduction assay [9]: no significant antiviral effect
- Tm change, EV-A71 3C^pro [10]: no Tm change
- Tm change, SARS-CoV-2 PL^pro [11]: no Tm change
- CC50 [12]: 47.2 µM
- Tm change, EV-A71 2A^pro [13]: no Tm change

SMILES: CCC[C@H](NC(=O)[C@@H]1[C@H]2CCC[C@H]2CN1C(=O)[C@@H](NC(=O)[C@@H](NC(=O)c1cnccn1)C1CCCCC1)C(C)(C)C)C(=O)C(=O)NC1CC1 [telaprevir]
- IC50 ([2]; EV-A71 2A^pro IC50, no DTT): 1.8 ± 0.9 µM
- IC50 [2, 14]: 1.3 µM
- Tm change, EV-D68 2A^pro [4]: increased the Tm
- IC50 ([6]; EV-D68 2A^pro IC50, no DTT): 0.1 µM
- Tm change, EV-A71 2A^pro [13]: increased the Tm

SMILES: CC(C)=CC[C@@H](O)C1=CC(=O)c2c(O)ccc(O)c2C1=O [shikonin]
- Tm change, SARS-CoV-2 M^pro [1]: no Tm change
- IC50 ([2]; EV-A71 2A^pro IC50, no DTT): 36 ± 20.5 µM
- IC50 [2, 14]: > 60 µM
- IC50 ([3]; EV-A71 3C^pro IC50, no DTT): 0.5 ± 0.2 µM
- IC50 [3, 15]: > 60 µM
- Tm change, EV-D68 2A^pro [4]: no Tm change
- IC50 ([5]; EV-D68 3C^pro IC50, no DTT): 1.2 ± 0.7 µM
- IC50 [5, 16]: > 60 µM
- IC50 ([6]; EV-D68 2A^pro IC50, no DTT): 37 ± 14.2 µM
- IC50 [6, 17]: > 60 µM
- Ligand binding to M^pro dimer ([7]; with 4 mM DTT, 10-40 μM drug): completely disrupted
- Ligands bound per M^pro dimer ([7]; without DTT, 10-40 μM drug): up to four ligands per dimer
- Tm change, EV-D68 3C^pro [8]: no Tm change
- Tm change, EV-A71 3C^pro [10]: no Tm change
- Tm change, SARS-CoV-2 PL^pro [11]: no Tm change
- CC50 [12]: 0.8 µM
- Tm change, EV-A71 2A^pro [13]: no Tm change

SMILES: CCN(CC)C(=S)SSC(=S)N(CC)CC [disulfiram]
- Tm change, SARS-CoV-2 M^pro [1]: no Tm change
- IC50 ([2]; EV-A71 2A^pro IC50, no DTT): 11.8 ± 2.1 µM
- IC50 [2, 14]: > 60 µM
- IC50 ([3]; EV-A71 3C^pro IC50, no DTT): 1 ± 0.6 µM
- IC50 [3, 15]: > 60 µM
- Tm change, EV-D68 2A^pro [4]: no Tm change
- IC50 ([5]; EV-D68 3C^pro IC50, no DTT): 0.6 ± 0.1 µM
- IC50 [5, 16]: > 60 µM
- IC50 ([6]; EV-D68 2A^pro IC50, no DTT): 3.5 ± 0.5 µM
- IC50 [6, 17]: > 60 µM
- Ligand binding to M^pro dimer ([7]; with 4 mM DTT, 10-40 μM drug): completely disrupted
- Ligands bound per M^pro dimer ([7]; without DTT, 10-40 μM drug): up to three
- Tm change, EV-D68 3C^pro [8]: no Tm change
- Reduction of viral replication, viral titer reduction assay [9]: ~30%
- Tm change, EV-A71 3C^pro [10]: no Tm change
- Tm change, SARS-CoV-2 PL^pro [11]: no Tm change
- CC50 [12]: 8.3 µM
- Tm change, EV-A71 2A^pro [13]: no Tm change

SMILES: O=c1c2ccccc2[se]n1-c1ccccc1 [ebselen]
- Tm change, SARS-CoV-2 M^pro [1]: no Tm change
- IC50 ([2]; EV-A71 2A^pro IC50, no DTT): 5.9 ± 1.1 µM
- IC50 [2, 14]: > 60 µM
- IC50 ([3]; EV-A71 3C^pro IC50, no DTT): 1.2 ± 0.7 µM
- IC50 [3, 15]: > 60 µM
- Tm change, EV-D68 2A^pro [4]: no Tm change
- IC50 ([5]; EV-D68 3C^pro IC50, no DTT): 0.1 µM
- IC50 [5, 16]: > 60 µM
- IC50 ([6]; EV-D68 2A^pro IC50, no DTT): 3.6 ± 1 µM
- IC50 [6, 17]: > 60 µM
- Ligand binding to M^pro dimer [7]: completely disrupted
- Ligands bound per M^pro dimer [7]: four
- Tm change, EV-D68 3C^pro [8]: no Tm change
- Tm change, EV-A71 3C^pro [10]: no Tm change
- Tm change, SARS-CoV-2 PL^pro [11]: no Tm change
- CC50 [12]: 17 µM
- Tm change, EV-A71 2A^pro [13]: no Tm change

SMILES: O=c1sn(-c2cccc3ccccc23)c(=O)n1Cc1ccccc1 [tideglusib]
- Tm change, SARS-CoV-2 M^pro [1]: no Tm change
- IC50 ([2]; EV-A71 2A^pro IC50, no DTT): 3.4 ± 2.9 µM
- IC50 [2, 14]: > 60 µM
- IC50 ([3]; EV-A71 3C^pro IC50, no DTT): 1.2 ± 0.1 µM
- IC50 [3, 15]: > 60 µM
- Tm change, EV-D68 2A^pro [4]: no Tm change
- IC50 ([5]; EV-D68 3C^pro IC50, no DTT): 0.6 ± 0.3 µM
- IC50 [5, 16]: > 60 µM
- IC50 ([6]; EV-D68 2A^pro IC50, no DTT): 1.3 ± 0.7 µM
- IC50 [6, 17]: > 60 µM
- Ligand binding to M^pro dimer ([7]; with 4 mM DTT, 10-40 μM drug): did not bind
- Ligands bound per M^pro dimer ([7]; without DTT, 10-40 μM drug): did not bind
- Tm change, EV-D68 3C^pro [8]: no Tm change
- Reduction of viral replication, viral titer reduction assay [9]: no significant antiviral effect
- Tm change, EV-A71 3C^pro [10]: no Tm change
- Tm change, SARS-CoV-2 PL^pro [11]: no Tm change
- CC50 [12]: 16.6 µM
- Tm change, EV-A71 2A^pro [13]: no Tm change
